The results in this text go back to ChEMBL document CHEMBL3763142, “Discovery of potent anti-tuberculosis agents targeting leucyl-tRNA synthetase” (Bioorg Med Chem, 2016).

Series [1] is described as follows: Inhibition of Mycobacterium tuberculosis leucyl-tRNA synthetase assessed as reduction of [14C]-L-leucine ligation to tRNA incubated for 5 mins by scintillation counting method in presence of ATP. Put shortly:
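His-tag Ni-NTA-purified M. tuberculosis LeuRS (25 nM) expressed in E. coli Rosetta (DE3). Buffer: 100 mM Tris-HCl pH 8.0, 10 mM MgCl2, 2 mM DTT, 90 µM [14C]-L-leucine, 4 mg/ml E. coli tRNA. Inhibitor (DMSO) preincubated 5 min at 37 °C; started with 2 mM ATP (final). TCA-quenched, scintillation-counted; at least triplicates averaged for IC50.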

Series [2] relates to Mycobacterium tuberculosis. The series is described as follows: Antimicrobial activity against Mycobacterium tuberculosis H37Rv assessed as growth inhibition after 5 days by fluorescence analysis. To be noted: 120 h.
The target of series [3] is Leucine--tRNA ligase, cytoplasmic (Homo sapiens, UniProt Q9P2J5). Nature of the series: Inhibition of human leucyl-tRNA synthetase assessed as reduction of [14C]-L-leucine ligation to tRNA incubated for 5 mins by scintillation counting method in presence of ATP.
A short description of series [4]: Cytotoxicity against mouse J774 cells assessed as cell viability at 80 ug/ml by MTT assay. The series is classed as cell-based. As to conditions: read-out: Activity. Put shortly:
(§1)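 MTT proliferation assay on uninfected J774 macrophages, run in parallel with the intracellular infection assay at the same three concentrations. Reported as percentage viability.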

Series [5] deals with Mycobacterium tuberculosis. Nature of the series: Antimicrobial activity against Mycobacterium tuberculosis infected in mouse J774 cells assessed as log reduction of bacterial burden at 8 ug/ml after 7 days. The series is classed as functional. The gist of the method: (§2)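 J774 cells in RPMI 1640 with L-glutamine/FBS, 2.0*10^5 per well, then switched to 1% FBS. Infected 4 h at MOI 5, washed, drug added for 7 days. At 0 and 7 d, lysed with SDS, DNase-treated and plated on 7H10 agar for CFU. Log reduction is from 0 h to day 7; duplicates, rifampin positive control.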

Series [6] in a line: Cytotoxicity against mouse J774 cells assessed as cell viability at 0.8 ug/ml by MTT assay. The series is classed as cell-based. To be noted: read-out: Activity. Put shortly: as §1
Background: Tetrazolium dyes change colour on reduction, which living cells bring about.

Series [7] has as its system Mycobacterium tuberculosis. The series is described as follows: Antimicrobial activity against Mycobacterium tuberculosis infected in mouse J774 cells assessed as log reduction of bacterial burden at 80 ug/ml after 7 days. The series is classed as functional. The gist of the method: as §2
Series [8] relates to Mycobacterium tuberculosis. The series is described as follows: Antimicrobial activity against Mycobacterium tuberculosis infected in mouse J774 cells assessed as log reduction of bacterial burden at 0.8 ug/ml after 7 days. The series is classed as functional. The gist of the method:
as §2

A short description of series [9]: Cytotoxicity against mouse J774 cells assessed as cell viability at 8 ug/ml by MTT assay. The series is classed as cell-based. As to conditions: read-out: Activity. The gist of the method: as §1

Converted amounts (≈) assume the structure as drawn.

Leucine--tRNA ligase, cytoplasmic, sequence (Q9P2J5 whole entry): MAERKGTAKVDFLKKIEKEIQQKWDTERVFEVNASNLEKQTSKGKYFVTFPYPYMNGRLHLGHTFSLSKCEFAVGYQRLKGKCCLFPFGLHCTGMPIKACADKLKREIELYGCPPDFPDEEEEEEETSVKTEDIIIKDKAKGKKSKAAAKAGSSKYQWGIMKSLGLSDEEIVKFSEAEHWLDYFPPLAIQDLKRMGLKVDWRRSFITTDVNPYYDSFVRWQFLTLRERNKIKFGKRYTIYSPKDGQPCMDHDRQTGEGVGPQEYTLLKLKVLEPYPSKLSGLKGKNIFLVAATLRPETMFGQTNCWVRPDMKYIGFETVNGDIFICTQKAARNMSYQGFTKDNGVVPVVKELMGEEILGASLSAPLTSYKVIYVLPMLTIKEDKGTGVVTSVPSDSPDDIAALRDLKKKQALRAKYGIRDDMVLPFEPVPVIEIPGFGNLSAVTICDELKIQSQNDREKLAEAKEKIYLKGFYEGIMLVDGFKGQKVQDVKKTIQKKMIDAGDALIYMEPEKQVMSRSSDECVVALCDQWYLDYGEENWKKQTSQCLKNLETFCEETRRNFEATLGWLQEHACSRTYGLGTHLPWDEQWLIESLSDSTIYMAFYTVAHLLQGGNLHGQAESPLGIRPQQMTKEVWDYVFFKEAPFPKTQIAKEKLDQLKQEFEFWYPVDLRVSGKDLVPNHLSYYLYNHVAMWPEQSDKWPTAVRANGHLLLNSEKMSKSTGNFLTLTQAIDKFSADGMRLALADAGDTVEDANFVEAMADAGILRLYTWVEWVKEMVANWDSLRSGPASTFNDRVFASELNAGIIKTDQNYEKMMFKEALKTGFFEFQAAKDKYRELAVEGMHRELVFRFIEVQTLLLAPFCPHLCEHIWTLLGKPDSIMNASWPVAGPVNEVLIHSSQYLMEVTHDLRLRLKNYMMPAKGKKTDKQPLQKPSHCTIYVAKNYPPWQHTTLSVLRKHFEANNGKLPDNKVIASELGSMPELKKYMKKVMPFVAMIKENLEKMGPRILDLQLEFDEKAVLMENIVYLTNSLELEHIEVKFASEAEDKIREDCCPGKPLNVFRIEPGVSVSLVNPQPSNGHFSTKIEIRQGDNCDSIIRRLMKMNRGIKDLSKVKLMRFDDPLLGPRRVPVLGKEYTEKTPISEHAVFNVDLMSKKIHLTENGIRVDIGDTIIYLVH

In the case of `COc1cc(/C=N/Nc2nc(-c3ccccc3)cs2)cc(OC)c1O`, the half-inhibitory concentration (IC50) in series [1] was over 20 µM.

On to `COc1cc(/C=N/Nc2nc(-c3cccc([N+](=O)[O-])c3)cs2)ccc1O`, for which, in series [1], the IC50 turned out to be 15.9 µM. Besides, in series [2], the IC50 was over 200 µM, the IC90 is over 200 µM and the MIC is over 200 µM.

With `COc1cc(/C=N\Nc2nc(-c3ccc([N+](=O)[O-])cc3)cs2)cc([N+](=O)[O-])c1O`, in series [1], the IC50 is 8 µM. In series [2], the IC50 turned out to be 20.6 µM, the IC90 is 28.8 µM and the MIC was found to be 50 µM (≈ 20.8 µg/mL). In addition, the IC50 in series [3] came out at 45.8 µM.

For the compound `CCOC(=O)Cc1csc(N/N=C/c2cc(Br)c(O)c(Br)c2)n1`, in series [1], the IC50 is over 20 µM.

Turning to `COc1cc(/C=N/Nc2nccs2)cc(OC)c1O`, the IC50 in series [1] is over 20 µM.

Consider `COc1cc(/C=N/Nc2nccs2)cc(Br)c1O`, for which, in series [1], the IC50 was over 20 µM.

Regarding `CO[C@H]1/C=C/O[C@@]2(C)Oc3c(C)c(O)c4c(O)c(c(/C=N/N5CCN(C)CC5)c(O)c4c3C2=O)NC(=O)/C(C)=C\C=C\[C@H](C)[C@H](O)[C@@H](C)[C@@H](O)[C@@H](C)[C@H](OC(C)=O)[C@@H]1C` [RIFAMPIN], the viability at 80 ug/ml in series [4] is 73%. The Activity in series [5] is 2.39 deltalog10CFU; in series [7], 2.86 deltalog10CFU; in series [8], 1.06 deltalog10CFU. Besides, in [6], the viability at 0.8 ug/ml stood at 95%. Further, the viability at 8 ug/ml in series [9] is 85%.

On to `Oc1ccc(Br)cc1/C=N/Nc1nccs1`, for which the IC50 in [1] was over 20 µM.

In the case of `O=[N+]([O-])c1ccc(-c2csc(N/N=C\c3ccc(O)c([N+](=O)[O-])c3)n2)cc1`, the IC50 in series [1] amounted to 20 µM. Besides, in series [2], the IC50 was over 100 µM and the IC90 was over 100 µM.

Turning to `COc1cc(/C=N/Nc2nc(-c3cccc([N+](=O)[O-])c3)cs2)cc(Br)c1O`, the IC50 in series [1] is over 20 µM.

As to `CCOC(=O)c1sc(N/N=C/c2ccc(O)c(OC)c2)nc1C`, in series [1], the IC50 was 11.4 µM. For the same compound, in series [2], the IC50 is 59 µM, the IC90 is over 200 µM and the MIC stood at 81 µM (≈ 27.2 µg/mL). In addition, the IC50 in series [3] worked out at 116 µM.

On to `CC(/C=C1\SC(=S)N(CCC(=O)Nc2ccc(C(=O)O)c(O)c2)C1=O)=C\c1ccccc1`, for which the IC50 in [1] was over 50 µM.

On to `O=[N+]([O-])c1ccc(-c2csc(N/N=C/c3cc(Br)c(O)c(Br)c3)n2)cc1`, for which, in [1], the IC50 worked out at 2.27 µM. Moreover, in series [2], the IC50 was determined as 130 µM, the IC90 was over 200 µM and the MIC is over 200 µM. Also, in series [3], the IC50 turned out to be 18.7 µM.

For `COc1cc(/C=N/Nc2nc(C)c(C(C)=O)s2)cc(Br)c1O`, the IC50 in series [1] was over 20 µM.

In the case of `O=[N+]([O-])c1ccc(-c2csc(N/N=C/c3cc(Br)cc(Br)c3O)n2)cc1`, the IC50 in series [1] came out at 19.3 µM. In series [2], the IC50 amounted to 86 µM, the IC90 is over 200 µM and the MIC was over 200 µM.

Consider `Cc1nc(N/N=C/c2ccc(O)cc2)sc1C`, for which the IC50 in [1] is over 20 µM.

As for `COc1cc(/C=N/Nc2nc(-c3cccc([N+](=O)[O-])c3)cs2)cc(OC)c1O`, the IC50 in series [1] was over 20 µM.

Consider `Oc1ccc(/C=N/Nc2nc(-c3ccccc3)c(-c3ccccc3)s2)cc1`, for which the IC50 in series [1] is over 20 µM.

Regarding `COc1cc(/C=N/Nc2nc(-c3ccc(Br)cc3)cs2)cc(OC)c1OC`, the IC50 in series [1] was over 20 µM.

For `COc1cc(/C=N/Nc2nccs2)ccc1O`, the IC50 in series [1] is over 20 µM.

As to `COc1cc(/C=N/Nc2nc(-c3ccccc3)cs2)cc(Br)c1O`, the IC50 in series [1] is over 20 µM.

Turning to `COc1cc(/C=N/Nc2nc(-c3ccc(Cl)cc3Cl)cs2)ccc1O`, the IC50 in series [1] is over 20 µM.

On to `COc1cc(/C=N/Nc2nc(C)cs2)cc(Br)c1O`, for which the IC50 in series [1] was over 20 µM.

Consider `COc1cc(/C=N/Nc2nc(-c3ccccc3)c(-c3ccccc3)s2)cc(OC)c1O`, for which the IC50 in [1] was over 20 µM.

Regarding `COc1cc(/C=N\Nc2nc(-c3ccc(Br)cc3)cs2)cc([N+](=O)[O-])c1O`, the IC50 was determined as 6 µM in series [1], 10 µM in series [2] and 116 µM in [3]. In [4], the viability at 80 ug/ml came out at 10%. Moreover, the IC90 in series [2] is 13.5 µM. Also, the MIC in series [2] amounted to 25 µM (≈ 11.2 µg/mL). For the same compound, the Activity in series [5] is 1.42 deltalog10CFU; in [7], 1.2 deltalog10CFU; in series [8], 1.96 deltalog10CFU. Besides, the viability at 0.8 ug/ml in [6] was found to be 100%. In series [9], the viability at 8 ug/ml is under 10%.

Consider `CC(=O)c1sc(N/N=C/c2cc(Br)ccc2O)nc1C`, for which the IC50 in series [1] was over 20 µM.

With `COc1cc(/C=N/Nc2nc(-c3ccc(Cl)cc3)cs2)cc(Br)c1O`, the IC50 was 4.54 µM in [1], 200 µM in series [2] and 27.6 µM in series [3]. In addition, the IC90 in series [2] is over 200 µM. The MIC in series [2] was over 200 µM.

In the case of `O=[N+]([O-])c1cccc(-c2csc(N/N=C/c3cccc(O)c3)n2)c1`, the IC50 in series [1] was over 20 µM.

As for `COc1ccc(/C=N/Nc2nc(-c3ccccc3)c(-c3ccccc3)s2)cc1O`, the IC50 in series [1] was over 20 µM.

For `O=[N+]([O-])c1cccc(-c2csc(N/N=C/c3ccccc3O)n2)c1`, the IC50 in series [1] was over 20 µM.

Consider `CC(/C=C1\SC(=S)N(CCC(=O)Nc2ccc(O)cc2)C1=O)=C\c1ccccc1`, for which the IC50 in series [1] came out at 22.2 µM.

As for `O=C(O)c1ccc(/C=N/Nc2nccs2)cc1`, in series [1], the half-inhibitory concentration (IC50) was over 20 µM.

Consider `O=[N+]([O-])c1cc(/C=N\Nc2nccs2)ccc1O`, for which the IC50 in series [1] came out at 20 µM. For the same compound, in series [2], the IC50 turned out to be 59.4 µM and the IC90 was over 100 µM.

For orientation: IC50 means the concentration at which inhibition is half-maximal. What is called IC90 is the concentration at which the effect reaches the 90% level. The MIC is the lowest concentration found to suppress growth.
